Results: ChEMBL document CHEMBL3596099, “Strong positive cooperativity in binding to the A3T3 repeat by Hoechst 33258 derivatives attaching the quinoline units at the end of a branched linker” (Bioorg Med Chem, 2015)
Values belong to the molecule of their own block, whether it stands above or below them. Activity calls are given as the source filed them. No cut-off for these calls is given here.

Tests used:
Format in all cases: nucleic-acid assay
Nucleic Acid [1] = assay: Binding affinity to A3T3 repeat containing DNA5(3) (unknown origin) at 5 uM by UV-vis spectroscopy
How it was run: (§1)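 UV–vis spectra of 5 μM ligand with or without DNA5(3), in 3.0 mM HEPES, 3.0 mM NaCl, pH 7.0, 25 °C. Samples are stirred 7 h at room temperature before measurement. Band shifts and % absorbance change are recorded for the Hoechst and quinoline regions.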

Nucleic Acid [2] = assay: Binding affinity to A3T3 repeat containing DNA1 (unknown origin) at 10 uM by CD spectroscopy
How it was run: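 CD spectrum of DNA1 (5 μM in A3T3) recorded alone and with ligand at 10 μM (2 equiv relative to A3T3).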

Nucleic Acid [3] = assay: Binding affinity to A3T3 repeat containing DNA5(3) (unknown origin) at 0 to 4 uM by CD spectroscopy
Nucleic Acid [4] = assay: Binding affinity to A3T3 repeat containing DNA5(3) (unknown origin) assessed as association constant for changes at 275 nm at 0 to 4 uM by CD spectroscopy
Nucleic Acid [5] = assay: Binding affinity to A3T3 repeat containing DNA5(3) (unknown origin) assessed as association constant for changes at 327 nm at 0 to 4 uM by CD spectroscopy
Nucleic Acid [6] = assay: Binding affinity to A3T3 repeat not-containing DNA0 (unknown origin) assessed as increase in fluorescence intensity at 10 nM by fluorescence titration method
How it was run: (§2)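 Ligand at 10 nM in 3.0 mM HEPES, 3.0 mM NaCl, pH 7.0 is stirred 4 h at room temperature in a quartz cell. DNA is added in aliquots, 0–0.8 μM (0–4 μM in A3T3), with 1 h stirring after each addition. Fluorescence is read with 363 nm excitation at 25 °C and ΔF is plotted against A3T3 concentration. Data are fitted to a two-mode (high/low affinity) model. McGhee–von Hippel analysis then gives n, K and ω.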

Nucleic Acid [7] = assay: Binding affinity to A3T3 repeat containing DNA5(3) (unknown origin) assessed as cooperativity with DNA at 10 nM by fluorescence titration based McGhee-von Hippel analysis; how it was run: as §2
Nucleic Acid [8] = assay: Binding affinity to A3T3 repeat containing DNA5(3) (unknown origin) assessed as Hoechst region-induced shift to longer wavelength (372.5 to 384.5 nm) with increase in intensity at 5 uM by UV-vis spectroscopy; how it was run: as §1
Nucleic Acid [9] = assay: Binding affinity to A3T3 repeat containing DNA5(3) (unknown origin) assessed as quinoline region-induced shift to shorter wavelength (328.5 to 326.5 nm) with % increase in intensity at 5 uM by UV-vis spectroscopy; how it was run: as §1

Compound: CN1CCN(c2cc(C(=O)NCCN(CCC(=O)NCCOCCOCCNC(=O)COc3ccc4ncccc4c3Br)CCC(=O)NCCOCCOCCNC(=O)COc3ccc4ncccc4c3Br)c3nc(-c4ccc5nc(-c6ccc(O)cc6)[nH]c5c4)[nH]c3c2)CC1
- Activity (Nucleic Acid [1]): inactive

Compound: CN1CCN(c2cc(C(=O)NCCN(CCC(=O)NCCOCCOCCNC(=O)COc3ccc4nccnc4c3)CCC(=O)NCCOCCOCCNC(=O)COc3ccc4nccnc4c3)c3nc(-c4ccc5nc(-c6ccc(O)cc6)[nH]c5c4)[nH]c3c2)CC1
- Activity (Nucleic Acid [7]): inactive

Compound: CN1CCN(c2cc(C(=O)NCCN(CCC(=O)NCCOCCOCC(=O)NCCOCCOCCNC(=O)COc3ccc4ncccc4c3)CCC(=O)NCCOCCOCC(=O)NCCOCCOCCNC(=O)COc3ccc4ncccc4c3)c3nc(-c4ccc5nc(-c6ccc(O)cc6)[nH]c5c4)[nH]c3c2)CC1
- Activity (Nucleic Acid [7]): inactive

Compound: CN1CCN(c2cc(C(=O)NCCN(CCC(=O)NCCOCCOCCNC(=O)COc3cccnc3)CCC(=O)NCCOCCOCCNC(=O)COc3cccnc3)c3nc(-c4ccc5nc(-c6ccc(O)cc6)[nH]c5c4)[nH]c3c2)CC1
- Activity (Nucleic Acid [7]): inactive

Compound: CN1CCN(c2cc(C(=O)NCCN(CCC(=O)NCCNC(=O)COc3ccc4ncccc4c3)CCC(=O)NCCNC(=O)COc3ccc4ncccc4c3)c3nc(-c4ccc5nc(-c6ccc(O)cc6)[nH]c5c4)[nH]c3c2)CC1
- Activity (Nucleic Acid [7]): inactive

Next, values leading:

- Activity (Nucleic Acid [2]): inactive
- Activity (Nucleic Acid [3]): Active
- K (Nucleic Acid [4]): 6.5 ×10⁶ /M
- K (Nucleic Acid [5]): 3.9 ×10⁵ /M
- Activity (Nucleic Acid [6]): inactive
- Activity (Nucleic Acid [7]): Active
- Activity (Nucleic Acid [1]): Active
- Activity (Nucleic Acid [8]): 50%
- Activity (Nucleic Acid [9]): 43%
Compound: CN1CCN(c2cc(C(=O)NCCN(CCC(=O)NCCOCCOCCNC(=O)COc3ccc4ncccc4c3)CCC(=O)NCCOCCOCCNC(=O)COc3ccc4ncccc4c3)c3nc(-c4ccc5nc(-c6ccc(O)cc6)[nH]c5c4)[nH]c3c2)CC1

- Activity (Nucleic Acid [7]): inactive
Compound: CN1CCN(c2cc(C(=O)NCCN(CCC(=O)NCCOCCOCCNC(=O)COc3ccc4ccccc4n3)CCC(=O)NCCOCCOCCNC(=O)COc3ccc4ccccc4n3)c3nc(-c4ccc5nc(-c6ccc(O)cc6)[nH]c5c4)[nH]c3c2)CC1

- Activity (Nucleic Acid [7]): Active
Compound: CN1CCN(c2cc(C(=O)NCCN(CCC(=O)NCCOCCOCCNC(=O)COc3ccc4cnccc4c3)CCC(=O)NCCOCCOCCNC(=O)COc3ccc4cnccc4c3)c3nc(-c4ccc5nc(-c6ccc(O)cc6)[nH]c5c4)[nH]c3c2)CC1

- Activity (Nucleic Acid [7]): Active
Compound: CN1CCN(c2cc(C(=O)NCCN(CCC(=O)NCCOCCOCCNC(=O)COc3ccc4ccccc4c3)CCC(=O)NCCOCCOCCNC(=O)COc3ccc4ccccc4c3)c3nc(-c4ccc5nc(-c6ccc(O)cc6)[nH]c5c4)[nH]c3c2)CC1
